Experimental data as given in ChEMBL document CHEMBL1124035, “1-Amino-substituted 4-methyl-5H-pyrido[4,3-b]indoles (gamma-carbolines) as tricyclic analogues of ellipticines: a new class of antineoplastic agents” (1988).

Key:
Mus musculus [1] = assay: Antitumor activity against P388 leukemia in mice at a dose of 2.5 mg/kg administered intraperitoneally for 5 days; type: functional; settings: route intraperitoneal
Method in brief: (§1)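 CDF1 hybrid male or female mice, 10 per group, were inoculated ip with 10^6 viable P388 cells on day 0. Drugs in distilled water were given ip (0.1 mL/10 g body weight) daily D1-5. Vehicle, 5-fluorouracil and BD 84 were given the same way. T/C = median survival day of treated / controls × 100; T/C > 128% was significant; cures counted at D60.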

Mus musculus [2] = assay: Antitumor activity against P388 leukemia in mice at a dose of 20 mg/kg administered intraperitoneally for 5 days; Nontoxic at this dose; type: functional; settings: route intraperitoneal
Method in brief: (§2)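 CDF1 hybrid male or female mice, 10 per group, were inoculated ip on day 0 with 10^6 viable P388 leukemia cells. Drug in distilled water was given ip (0.1 mL/10 g body weight) daily on days 1-5, with vehicle, 5-fluorouracil and BD 84 controls given the same way. T/C = median survival of treated/controls × 100; T/C > 128% counted as significant.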

Mus musculus [3] = assay: Antitumor activity against P388 leukemia in mice at a dose of 10 mg/kg administered intraperitoneally for 5 days; type: functional; settings: route intraperitoneal; method in brief: as §1
L1210 = assay: Ability to reduce the cell count to 50% in L1210 culture cells; type: functional; settings: Mus musculus, read-out: ID50 (the source's name)
Method in brief: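 L1210 cells in exponential growth in RPMI 1640 with 2 mM glutamine, penicillin/streptomycin and 10% FCS, 37 °C, 5% CO2. Drugs dissolved in distilled water were added to cells at 0.8 × 10^5 cells/mL for 48 h, then cells were counted. ID50 is the concentration halving cell proliferation versus controls, from regression of dose-response data; mean of two independent experiments.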

Mus musculus [4] = assay: Antitumor activity against P388 leukemia in mice at a dose of 5 mg/kg administered intraperitoneally for 5 days; type: functional; settings: route intraperitoneal; method in brief: as §2
Calf thymus DNA = assay: Apparent DNA affinity constant; type: nucleic-acid assay; settings: Bos taurus
Method in brief: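 Apparent DNA affinity constant was measured by competition with ethidium bromide. Buffer was 20 mM Na2HPO4/NaH2PO4, 0.1 M NaCl, 1 mM EDTA, pH 7.4, with calf thymus DNA at 10 μg/mL. Values are given in 10^6 M⁻¹.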

Mus musculus [5] = assay: Antitumor activity against P388 leukemia in mice at a dose of 16 mg/kg administered intraperitoneally for 5 days; type: functional; settings: route intraperitoneal; method in brief: as §1
Mus musculus [6] = assay: Antitumor activity against P388 leukemia in mice at a dose of 4 mg/kg administered intraperitoneally; type: functional; settings: route intraperitoneal
Mus musculus [7] = assay: Antitumor activity against P388 leukemia in mice at a dose of 0.5 mg/kg administered intraperitoneally for 5 days; type: functional; settings: route intraperitoneal; method in brief: as §1
Mus musculus [8] = assay: Antitumor activity against P388 leukemia in mice at a dose of 8 mg/kg administered intraperitoneally for 5 days; type: functional; settings: route intraperitoneal; method in brief: as §2
Mus musculus [9] = assay: Antitumor activity against P388 leukemia in mice at a dose of 2 mg/kg administered intraperitoneally for 5 days; type: functional; settings: route intraperitoneal; method in brief: as §1
Mus musculus [10] = assay: Antitumor activity against P388 leukemia in mice at a dose of 1 mg/kg administered intraperitoneally for 5 days; type: functional; settings: route intraperitoneal; method in brief: as §1
Mus musculus [11] = assay: Antitumor activity against P388 leukemia in mice at a dose of 24 mg/kg administered intraperitoneally for 5 days; type: functional; settings: route intraperitoneal; method in brief: as §2

Row | IC50 (L1210) | K aff (Calf thymus DNA) | SMILES | T/C (Mus musculus [1]) | T/C (Mus musculus [2]) | T/C (Mus musculus [3]) | T/C (Mus musculus [4]) | T/C (Mus musculus [5]) | T/C (Mus musculus [6]) | T/C (Mus musculus [7]) | T/C (Mus musculus [8]) | T/C (Mus musculus [9]) | T/C (Mus musculus [10]) | T/C (Mus musculus [11])
1 | 190 nM | 120000 M⁻¹ | CN(C)CCCNc1nccc2c1c1cc(O)ccc1n2C | 137% | 173% | 169% | 145% | – | – | – | – | – | – | –
2 | 100 nM | 700000 M⁻¹ | CCN(CC)CCCNc1nccc2c(C)c3[nH]c4ccc(OC)cc4c3c(C)c12 [RETELLIPTINE] | – | – | – | – | 283% | 245% | 171% | 273% | 188% | 178% | 113%
